# Compounds with a hit are over-represented: about 1.9% of the library has one in this group of screens.
# IMP-1 inh: blocks Pseudomonas aeruginosa IMP-1 metallo-beta-lactamase. purified IMP-1, nitrocefin hydrolysis, epi-absorbance fluorescence. inhibition, % at 5.6 µM. actives 0.45% (n = 290,000). AID 1556;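 active = inhibition above the mean plus 3 SD of all compounds in the same screening run, cut at about 4.5% in these data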;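 note: 0% = IMP-1 with DMSO and 100% = DMSO wells lacking enzyme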
#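 Material – recombinant IMP-1 enzyme, purified · Amount – IMP-1 0.2 nM before substrate addition · Medium – HEPES buffer pH 7.1 with ZnSO4 and Brij 35 · Timing – 25 °C, 15 min preincubation, 25 min reaction · Measured by – plate fluorescence quenching by hydrolysis product, ex 480/em 530 nm · Read-out – percent enzyme inhibition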
# Fh CTSL1 inh: cathepsin L1 inhibition, PFM18AAP counter-screen. recombinant F. hepatica cathepsin L1, Z-Leu-Arg-MCA fluorescence. inhibition, % at 5.96 µM. actives 0.49% (n = 300,000). AID 1906;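 active = inhibition above the mean of all tested compounds plus 3 SD, set per screening campaign, cut at about 17% in these data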;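 note: 0% = plate median of test compound wells and 100% = 1 µM Z-Phe-Ala-diazomethylketone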
# pCIP destab: compounds decreasing mouse p/CIP protein stability; F442A p/CIP-EGFP cells, EGFP fluorescence, 16 h; Q05BA5; decrease of EGFP signal, % at 10 µM; actives 0.01% (n = 290,000);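 active = EGFP signal decrease of at least 30% at 10 µM or well 3 SD below plate mean, unless failing retest; inactive = the rest, including hits failing retest or dose response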
# T cell modulator: T cell immune modulation candidate; 2C CD8+ T cell-vesicle binding, flow cytometry; stronger effect = lower value; response (vesicle binding), % at 7 µM; actives 0.068% (n = 330,000); AID 2052;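 active = response, share of CD8 T cells binding vesicles, and their 90th percentile fluorescence all below set limits, cut at about 80% in these data, passing the limit was not always enough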;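 note: values below 100% mean blocked vesicle binding to the CD8+ T cells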
#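 Material: 2C TCR transgenic mouse naive CD8+ T cells, MACS-purified. Also added: QL9-charged Drosophila Ld/ICAM-1/B7-1 vesicles. Timing: binding 1.5 h at 37 °C. Measured by: high-throughput flow cytometry with anti-B7-1 and anti-CD8 staining. Read-out: percent CD8+ FL2 mean versus row control. Controls: Unloaded micro-vesicles (low), QL9 vesicles with 0.7% DMSO (high).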
# UBC9 SUMO inh: SUMOylation inhibition; P63279; HTRF SUMOylation assay, SAE1/SAE2 + UBC9, in vitro; inhibition, % at 35 µM; actives 0.36% (n = 290,000); AID 2006; in the data active = inhibition above about 50%, passing the limit was not always enough; inconclusive = no clear call, values can overlap the other calls
# Target sequence (P63279 whole entry, looked up): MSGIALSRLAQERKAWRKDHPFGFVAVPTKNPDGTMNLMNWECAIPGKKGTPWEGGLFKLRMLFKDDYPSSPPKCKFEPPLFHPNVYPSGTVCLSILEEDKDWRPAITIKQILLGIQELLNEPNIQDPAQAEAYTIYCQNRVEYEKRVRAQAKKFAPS
# VIM-2 inhibitor: blocks Pseudomonas aeruginosa VIM-2 metallo-beta-lactamase | purified VIM-2, nitrocefin hydrolysis, epi-absorbance fluorescence | actives 0.89% (n = 290,000) | inhibition, % at 5.6 µM;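 active = inhibition above the mean of all tested compounds plus 3 SD, cutoff set per screening run, cut at about 7.5% in these data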;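 note: red hydrolysis product quenches plate fluorescence so inhibitors raise well fluorescence; 0% = enzyme with DMSO and 100% = DMSO without enzyme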
# An asterisk follows results filed as active; i = inactive; ? = inconclusive; . = no result given.
SMILES,IMP-1 inh,Fh CTSL1 inh,pCIP destab,T cell modulator,UBC9 SUMO inh,VIM-2 inhibitor
CC(=O)Nc1ccc(-c2nc3ccc(NC(C)=O)cc3o2)cc1,0,5,-12,62,51*,2
CCCn1c(=N)c(S(=O)(=O)c2ccc(F)cc2)cc2c(=O)n3ccccc3nc21,-4,-2,-7,469,6,8.9*
O=C1/C(=C\c2cc(Br)cc(Br)c2O)SC(=S)N1Cc1ccccc1,4,-4,-33,194,59*,-9
COCc1ccc(C(=O)NCC2(N3CCCCC3)CCCCC2)cc1,-2,1,6,25,-13,-2
CC(=O)Oc1ccc(/C=N\NC(=O)c2cc3c(ccc4ccccc43)o2)cc1,4.9*,0,-32,262,20,-2
COc1cc(Nc2c3c(nc4ccccc24)CCCC3)cc(OC)c1OC,-2,5,3,317,11,1
CCN(CC)CCCNc1oc(/C=C/c2ccccc2)nc1C#N,0,8,-9,600,28,-2
O=C(COC(=O)C1CC1)NCc1ccc(Cl)cc1Cl,.,.,.,270,.,.
Cc1cnc(C(=O)OCC(=O)Nc2cccc(S(=O)(=O)N3CCOCC3)c2)cn1,.,.,.,183,.,.
N#C/C(=N/Nc1ccc(OC(F)(F)F)cc1)C(N)=S,0,2,0,342,7,-4
Nc1c(C(=O)N/N=C/c2cccnc2)oc2nc(-c3ccco3)cc(-c3ccco3)c12,0,0,-8,700,95*,-1
CC1(C)Cc2c(sc(NC(=O)COc3cccc4ccccc34)c2C#N)C(C)(C)N1,19*,-2,-3,54,17,3
Cc1nn(-c2ccccc2)c(N2CCCC2)c1/C=C1\N=C(c2ccccc2)OC1=O,-5,56*,8,126,-10,-3
COCCCNC(=O)c1cc2c(-c3cccc(OC)c3)nn(C)c2s1,-1,4,11,242,28,3
Nc1c(Cl)ncnc1NCc1ccccc1,-3,2,-18,343,18,-2
Cc1ccc(C(=O)COC(=O)c2cccc([N+](=O)[O-])c2)s1,.,.,.,636,.,.
CCCc1[nH]nc2c1C(c1ccc(OCCN3CCOCC3)c(OCC)c1)C(C#N)=C(N)O2 (stereo not given),-3,-2,-3,370,-6,8.7*
O=C(Nc1ccc(Nc2ccncc2)cc1)c1ccc([N+](=O)[O-])cc1,-1,-5,-7,174,14,-3
O=S(=O)(Nc1cc(Sc2cccc3cccnc23)c(O)c2ccccc12)c1ccc(F)cc1,-3,-1,1,274,67*,-4
CCc1ccccc1N(CC(=O)NC(C)C)C(=O)CCC(=O)Nc1nccs1,-3,0,6,302,5,0
CCOC(=O)c1ccccc1N/C=C1\CCCC1=O,-2,1,-6,305,11,12*
O=C(Nc1cccc(Cl)c1)Nc1nnc(-c2ccncc2)s1,-5,4,-26,487,56*,-3
CC(C)(C)OC(=O)NCCC(=O)Oc1ccc2ccc(=O)oc2c1,-2,-50,-10,312,36,-2
CCN(CC)C(=O)c1ccc(/C=C/c2c[nH]c3ccccc23)[n+](C)c1,4.8*,8,-29,497,-12,6
Cc1cccn2c(=O)c3cc(C(=O)NCCc4ccccc4)c(=N)n(Cc4ccco4)c3nc12,-4,8,-7,237,37,9.1*
SMILES,IMP-1 inh,Fh CTSL1 inh,pCIP destab,T cell modulator,UBC9 SUMO inh,VIM-2 inhibitor
N#Cc1c(C(F)(F)F)cc(-c2cccc(Cl)c2)[nH]c1=O,0,1,-12,526,35,8.7*
Cc1cccc(OCC(=O)Nc2ccc(C(=O)Nc3ccccc3C(=O)O)cc2)c1C,-2,3,0,299,7,-4
COc1ccc(CCNC(=O)COC(=O)C2CC2C)cc1OC (stereo not given),.,.,.,184,.,.
Cc1csc(NC(=O)c2ccc3nc[nH]c3c2)n1,-1,0,-9,188,10,-2
O=C1C=C(N2CCCCC2)c2ccccc2C1=O,.,92*,.,340,.,.
O=C(NCC(=O)N(c1cccnc1)C(C(=O)NC1CCCCC1)c1ccccc1F)c1ccco1 (stereo not given),-1,1,-6,i,9,-2
CCOC(=O)N1C=CC(C)=C[C@@H]2[C@@H](N3C(=O)c4ccccc4C3=O)C(=O)N21,-3,3,5,446,-1,-4

# Bioassay records deposited in PubChem by several laboratories.
